Experimental data from ChEMBL document CHEMBL4257497, “Design, synthesis and biological evaluation of novel 1,3-diarylpyrazoles as cyclooxygenase inhibitors, antiplatelet and anticancer agents” (Medchemcomm, 2018).

Legend:
[1] = biological target: T1, COX1 (Prostaglandin G/H synthase 1) (Ovis aries, UniProt P05979); experiment: Inhibition of sheep COX1 at 10 uM assessed as reduction in PGE2 formation using arachidonic acid as substrate by enzyme immunoassay relative to control; conditions: probe arachidonic acid
T1 sequence (P05979 whole entry): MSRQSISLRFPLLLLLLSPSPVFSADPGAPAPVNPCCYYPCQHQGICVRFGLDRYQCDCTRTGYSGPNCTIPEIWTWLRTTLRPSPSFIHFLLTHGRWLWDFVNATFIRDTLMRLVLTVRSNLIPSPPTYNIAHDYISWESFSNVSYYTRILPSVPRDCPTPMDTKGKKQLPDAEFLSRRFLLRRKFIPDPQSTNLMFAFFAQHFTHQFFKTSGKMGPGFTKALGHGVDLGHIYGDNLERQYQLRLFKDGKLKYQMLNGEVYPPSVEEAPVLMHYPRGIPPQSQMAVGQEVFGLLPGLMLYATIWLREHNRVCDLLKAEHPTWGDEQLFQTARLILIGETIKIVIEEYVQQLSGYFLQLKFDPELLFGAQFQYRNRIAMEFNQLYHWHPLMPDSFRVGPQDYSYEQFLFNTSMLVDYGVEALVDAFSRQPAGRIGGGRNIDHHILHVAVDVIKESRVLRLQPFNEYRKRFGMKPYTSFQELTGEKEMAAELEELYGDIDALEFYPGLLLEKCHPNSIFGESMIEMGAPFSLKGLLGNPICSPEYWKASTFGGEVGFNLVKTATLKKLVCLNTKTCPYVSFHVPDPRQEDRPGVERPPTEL
In short: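 Recombinant ovine COX-1, test agent at 10 μM, arachidonic acid as substrate. PGE2 formed is measured by competitive EIA (PGE2–acetylcholinesterase tracer, monoclonal anti-PGE2, Ellman's reagent, absorbance 412 nm) and quantified from an 8-point PGE2 standard curve. Result given as % inhibition of enzyme activity.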

Platelet [2] = experiment: Antiplatelet activity in human platelet rich plasma assessed as inhibition of arachidonic acid-induced platelet aggregation at 100 uM preincubated for 5 mins followed by arachidonic acid addition measured for 3 mins by aggregometric analysis relative to control; format: functional
In short: (§1)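 Citrated venous blood (3.2% citrate, 1:9) from healthy donors free of antiplatelet drugs for 10 days; PRP from 800 rpm 10 min spin, PPP from 1500 rpm 10 min; count set to 3.8 × 10^5 platelets […]. PRP stirred at 1100 rpm, 37 °C; compound in DMSO (1% carrier) 5 min before agonist (AA final 700 μM; collagen 5 μg ml−1). Turbidimetric read, triplicate; % inhibition versus DMSO-treated maximum aggregation.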

Platelet [3] = experiment: Antiplatelet activity in human platelet rich plasma assessed as inhibition of collagen-induced platelet aggregation at 100 uM preincubated for 5 mins followed by arachidonic acid addition measured for 3 mins by aggregometric analysis relative to control; format: functional; in short: as §1
Huh-7 = experiment: Cytotoxicity against human HuH7 cells after 72 hrs by SRB assay; format: functional, cell-based
In short: (§2)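 Cells cultured in DMEM with 10% FBS, 1% non-essential amino acids, penicillin/streptomycin, 37 °C, 5% CO2. 2000–3000 cells per well seeded, grown 24 h, then exposed 72 h to compound (DMSO) at 40, 20, 10, 5, 2.5 μM. TCA fixation, 0.4% SRB stain, unbound dye washed off with 1% acetic acid, bound dye dissolved in 10 mM Tris base, absorbance 515 nm. IC50 against DMSO controls, triplicate.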

MCF7 = experiment: Cytotoxicity against human MCF7 cells after 72 hrs by SRB assay; format: functional, cell-based; in short: as §2
HCT-116 = experiment: Cytotoxicity against human HCT116 cells after 72 hrs by SRB assay; format: functional, cell-based; in short: as §2
Platelet [4] = experiment: Antiplatelet activity in human platelet rich plasma assessed as inhibition of arachidonic acid-induced platelet aggregation preincubated for 5 mins followed by arachidonic acid addition measured for 3 mins by aggregometric analysis; format: functional, cell-based
[5] = Homo sapiens, Huh-7, 72 h, read-out: IC50
[6] = Homo sapiens, MCF7, 72 h, read-out: IC50
[7] = Homo sapiens, HCT-116, 72 h, read-out: IC50

| inhibition at 10 µM [1] | IC50 (Platelet [4]) | SMILES | inhibition at 100 µM (Platelet [2]) | inhibition at 100 µM (Platelet [3]) | IC50 (Huh-7; [5]) | IC50 (MCF7; [6]) | IC50 (HCT-116; [7]) | IC50 (Huh-7; huh-7) | IC50 (HCT-116; hct-116) | IC50 (MCF7; mcf7) |
| --- | --- | --- | --- | --- | --- | --- | --- | --- | --- | --- |
| 26.6% | – | O=C(/C=C/c1cn(-c2ccccc2)nc1-c1ccncc1)NCCc1ccncc1 | 71.4% | 74.6% | 6.5 µM | 11 µM | 7.1 µM | – | – | – |
| 54.6% | 10.1 µM | CS(=O)(=O)c1ccc(-n2cc(/C=C/C(=O)NCCc3ccccn3)c(-c3cccnc3)n2)cc1 | 90.7% | 78.7% | – | 14.3 µM | – | Not Active | Not Active | – |
| 2.46% | – | Cc1nccn1CCNC(=O)/C=C/c1cn(-c2ccccc2)nc1-c1cccnc1 | 0% | 15.5% | 25.6 µM | 21.8 µM | 20 µM | – | – | – |
| 5.56% | – | O=C(/C=C/c1cn(-c2ccccc2)nc1-c1cccnc1)NCc1cccnc1 | 1.26% | 63.3% | 21 µM | 30.9 µM | 21.6 µM | – | – | – |
| 7.95% | 21.4 µM | CS(=O)(=O)c1ccc(-n2cc(/C=C/C(=O)NCCc3ccncc3)c(-c3cccnc3)n2)cc1 | 100% | 71.8% | 38.7 µM | – | 19.8 µM | – | – | Not Active |
| 36.8% | – | Cc1nccn1CCCNC(=O)/C=C/c1cn(-c2ccc(S(C)(=O)=O)cc2)nc1-c1cccnc1 | 19.5% | 11.1% | – | – | – | Not Active | Not Active | Not Active |
| 12.6% | 33.6 µM | O=C(/C=C/c1cn(-c2ccccc2)nc1-c1ccncc1)NCCCn1ccnc1 | 90.6% | 88.9% | 6.8 µM | – | 18.5 µM | – | – | Not Active |
| 5.82% | – | O=C(/C=C/c1cn(-c2ccccc2)nc1-c1ccncc1)NCc1ccncc1 | 4.96% | 50.1% | 32.6 µM | – | 19.9 µM | – | – | Not Active |
| 10.7% | – | CS(=O)(=O)c1ccc(-n2cc(/C=C/C(=O)NCc3ccccn3)c(-c3cccnc3)n2)cc1 | 8.92% | 59.8% | 24.7 µM | – | 27 µM | – | – | Not Active |
| 9.37% | 29.1 µM | O=C(/C=C/c1cn(-c2ccccc2)nc1-c1ccncc1)NCCc1cccnc1 | 93.7% | 86.9% | – | 16.1 µM | 14.6 µM | Not Active | – | – |
| 10.2% | – | O=C(/C=C/c1cn(-c2ccccc2)nc1-c1cccnc1)NCCc1ccncc1 | 11.3% | 75.9% | 14.5 µM | – | 26.7 µM | – | – | Not Active |
| 16.9% | – | Cc1nccn1CCNC(=O)/C=C/c1cn(-c2ccccc2)nc1-c1ccncc1 | 2.54% | 35% | 21 µM | – | 12.6 µM | – | – | Not Active |
| 0.45% | – | O=C(/C=C/c1cn(-c2ccccc2)nc1-c1cccnc1)NCCc1cccnc1 | 0% | 76.6% | 8.1 µM | 30.8 µM | 16.9 µM | – | – | – |
| 11.3% | – | O=C(/C=C/c1cn(-c2ccccc2)nc1-c1cccnc1)NCc1ccccn1 | 0% | 56.5% | 18.5 µM | 27.8 µM | 24.5 µM | – | – | – |
| 0.12% | – | O=C(/C=C/c1cn(-c2ccccc2)nc1-c1cccnc1)NCCCn1ccnc1 | 16.1% | 86.5% | 14.3 µM | 15.4 µM | 17.6 µM | – | – | – |
